Test results as given in ChEMBL document CHEMBL5608187, “Discovery of pyridoquinoxaline-based new P-gp inhibitors as coadjutant against Multi Drug Resistance in cancer” (Eur J Med Chem, 2024).
Activity calls are given as the source filed them. The rule behind the calls is not given here.

Assays:
[1] = target: T1, ATP-dependent translocase ABCB1 (Homo sapiens, UniProt P08183); assay: Inhibition of P-gp in human A498 cells assessed as increase in green fluorescence intensity at 0.1 to 10 uM incubated for 15 mins followed by incubation with EFFLUX-ID Green Detection Reagent and Hoeschst-33342 dye and measured after 30 mins by fluorescence analysis; format: cell-based; conditions: a498, 0.25 h, dose 0.1-10 µM
In short: (§1)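 5000 cells/well in phenol-red-free medium plated 24 h before; compounds 0.1, 1, 10 µM for 15 min, then EFLUXX-ID Green reagent (1:200) plus Hoechst-33342 1 µg/mL, 30 min 37 °C. Widefield imaging; median green intensity from 250 cells per well normalized to untreated wells. Mean ± SD of three wells; one-tailed t-test.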

[2] = target: T1, ATP-dependent translocase ABCB1; assay: Inhibition of P-gp in human CAKI-2 cells assessed as increase in green fluorescence intensity at 0.1 to 10 uM incubated for 15 mins followed by incubation with EFFLUX-ID Green Detection Reagent and Hoeschst-33342 dye and measured after 30 mins by fluorescence analysis; format: cell-based; conditions: caki-2, 0.25 h, dose 0.1-10 µM; in short: as §1
[3] = target: T1, ATP-dependent translocase ABCB1; assay: Inhibition of P-gp in human HT1197 cells assessed as increase in green fluorescence intensity at 0.1 to 10 uM incubated for 15 mins followed by incubation with EFFLUX-ID Green Detection Reagent and Hoeschst-33342 dye and measured after 30 mins by fluorescence analysis; format: cell-based; conditions: ht1197, 0.25 h, dose 0.1-10 µM; in short: as §1
[4] = target: T1, ATP-dependent translocase ABCB1; assay: Inhibition of P-gp in human HCT-15 cells assessed as increase in green fluorescence intensity at 0.1 to 1 uM incubated for 15 mins followed by incubation with EFFLUX-ID Green Detection Reagent and Hoeschst-33342 dye and measured after 30 mins by fluorescence analysis; format: cell-based; conditions: hct-15, 0.25 h, dose 0.1-1 µM; in short: as §1
A498 = assay: Coadjutant activity against multidrug resistance in human A498 cells assessed as potentiation of vincristine-induced cell growth inhibition at 0.25 to 4 uM incubated for 72 hrs in presence of 0.2 uM vincristine by SiR-DNA/CellTox Green Dye based fluorescence analysis; format: functional; conditions: dose 0.25-4 µM
In short: (§2)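 Growth by live-cell imaging: 500 cells/well plated with SiR-DNA and CellTox Green dye; serial dilutions in phenol-red-free complete medium added next day. Imaged at addition and at 72 h. Live cells = SiR-DNA nuclei minus CellTox-positive dead cells; percentage growth calculated. Three technical replicates; two-tailed t-test. Inhibitor paired with anticancer drug at fixed or scaled levels.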

U-87 MG [5] = assay: Coadjutant activity against multidrug resistance in human U-87 MG cells assessed as potentiation of vincristine-induced cell growth inhibition at 0.25 to 4 uM incubated for 72 hrs in presence of 0.2 uM vincristine by SiR-DNA/CellTox Green Dye based fluorescence analysis; format: functional; conditions: U-87MG ATCC, dose 0.25-4 µM; in short: as §2
SK-HEP1 = assay: Coadjutant activity against multidrug resistance in human SK-HEP1 cells assessed as potentiation of vincristine-induced cell growth inhibition at 4 uM incubated for 72 hrs in presence of 0.02 to 20 uM vincristine by SiR-DNA/CellTox Green Dye based fluorescence analysis; format: functional; in short: as §2
MeWo [6] = assay: Coadjutant activity against multidrug resistance in human MeWo cells assessed as potentiation of vincristine-induced cell growth inhibition at 4 uM incubated for 72 hrs in presence of 0.02 to 20 uM vincristine by SiR-DNA/CellTox Green Dye based fluorescence analysis; format: functional; in short: as §2
U-87 MG [7] = assay: Coadjutant activity against multidrug resistance in human U-87 MG cells assessed as potentiation of vincristine-induced cell growth inhibition at 4 uM incubated for 72 hrs in presence of 0.02 to 20 uM vincristine by SiR-DNA/CellTox Green Dye based fluorescence analysis; format: functional; conditions: U-87MG ATCC; in short: as §2
MeWo [8] = assay: Cytotoxicity against human MeWo cells assessed as inhibition of cell growth at 4 uM incubated for 72 hrs by SiR-DNA/CellTox Green Dye based fluorescence analysis; format: toxicity
In short: (§3)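 Single-agent control at 4 µM, no anticancer drug. 500 cells/well with SiR-DNA and CellTox Green; imaged at addition and 72 h. Live count = total nuclei minus dead cells, expressed as percent growth. Three technical replicates.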

U-87 MG [9] = assay: Cytotoxicity against human U-87 MG cells assessed as inhibition of cell growth at 4 uM incubated for 72 hrs by SiR-DNA/CellTox Green Dye based fluorescence analysis; format: toxicity; conditions: u-87mg atcc; in short: as §3
A704 = assay: Coadjutant activity against multidrug resistance in human A704 cells assessed as potentiation of etoposide-induced cell growth inhibition at 4 uM incubated for 72 hrs in presence of 0.04 to 40 uM etoposide by SiR-DNA/CellTox Green Dye based fluorescence analysis; format: functional; in short: as §2
U-87 MG [10] = assay: Coadjutant activity against multidrug resistance in human U-87 MG cells assessed as potentiation of etoposide-induced cell growth inhibition at 4 uM incubated for 72 hrs in presence of 0.04 to 40 uM etoposide by SiR-DNA/CellTox Green Dye based fluorescence analysis; format: functional; conditions: U-87MG ATCC; in short: as §2
SK-N-SH = assay: Coadjutant activity against multidrug resistance in human SK-N-SH cells assessed as potentiation of etoposide-induced cell growth inhibition at 4 uM incubated for 72 hrs in presence of 0.04 to 40 uM etoposide by SiR-DNA/CellTox Green Dye based fluorescence analysis; format: functional; in short: as §2
HT-29 [11] = assay: Coadjutant activity against multidrug resistance in human HT-29 cells assessed as potentiation of cisplatin-induced cell growth inhibition at 4 uM incubated for 72 hrs in presence of 0.1 to 100 uM cisplatin by SiR-DNA/CellTox Green Dye based fluorescence analysis; format: functional
In short: (§4)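 Cisplatin co-treatment, 72 h imaging growth assay (SiR-DNA nuclei minus CellTox Green dead cells, 500 cells/well, phenol-red-free medium). Combinations: inhibitor fixed with cisplatin 0.1–100 µM, or cisplatin fixed at 0.25 µM with inhibitor 0.25–4 µM. Three technical replicates, mean ± SD; two-tailed t-test.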

HuP-T3 = assay: Coadjutant activity against multidrug resistance in human Hup-T3 cells assessed as potentiation of cisplatin-induced cell growth inhibition at 4 uM incubated for 72 hrs in presence of 0.1 to 100 uM cisplatin by SiR-DNA/CellTox Green Dye based fluorescence analysis; format: functional; in short: as §4
HCT-116 = assay: Coadjutant activity against multidrug resistance in human HCT-116 cells assessed as potentiation of cisplatin-induced cell growth inhibition at 4 uM incubated for 72 hrs in presence of 0.1 to 100 uM cisplatin by SiR-DNA/CellTox Green Dye based fluorescence analysis; format: functional; in short: as §4
HT-29 [12] = assay: Coadjutant activity against multidrug resistance in human HT-29 cells assessed as potentiation of cisplatin-induced cell growth inhibition at 0.25 to 4 uM incubated for 72 hrs in presence of 0.25 uM cisplatin by SiR-DNA/CellTox Green Dye based fluorescence analysis; format: functional; conditions: dose 0.25-4 µM; in short: as §4
[13] = target: T1, ATP-dependent translocase ABCB1; assay: Inhibition of P-gp in human HCT-15 cells assessed as fold increase in green fluorescence intensity at 10 uM incubated for 15 mins followed by incubation with EFFLUX-ID Green Detection Reagent and Hoeschst-33342 dye and measured after 30 mins by fluorescence analysis relative to control; format: cell-based; conditions: hct-15, 0.25 h; in short: as §1

T1 sequence (P08183 whole entry): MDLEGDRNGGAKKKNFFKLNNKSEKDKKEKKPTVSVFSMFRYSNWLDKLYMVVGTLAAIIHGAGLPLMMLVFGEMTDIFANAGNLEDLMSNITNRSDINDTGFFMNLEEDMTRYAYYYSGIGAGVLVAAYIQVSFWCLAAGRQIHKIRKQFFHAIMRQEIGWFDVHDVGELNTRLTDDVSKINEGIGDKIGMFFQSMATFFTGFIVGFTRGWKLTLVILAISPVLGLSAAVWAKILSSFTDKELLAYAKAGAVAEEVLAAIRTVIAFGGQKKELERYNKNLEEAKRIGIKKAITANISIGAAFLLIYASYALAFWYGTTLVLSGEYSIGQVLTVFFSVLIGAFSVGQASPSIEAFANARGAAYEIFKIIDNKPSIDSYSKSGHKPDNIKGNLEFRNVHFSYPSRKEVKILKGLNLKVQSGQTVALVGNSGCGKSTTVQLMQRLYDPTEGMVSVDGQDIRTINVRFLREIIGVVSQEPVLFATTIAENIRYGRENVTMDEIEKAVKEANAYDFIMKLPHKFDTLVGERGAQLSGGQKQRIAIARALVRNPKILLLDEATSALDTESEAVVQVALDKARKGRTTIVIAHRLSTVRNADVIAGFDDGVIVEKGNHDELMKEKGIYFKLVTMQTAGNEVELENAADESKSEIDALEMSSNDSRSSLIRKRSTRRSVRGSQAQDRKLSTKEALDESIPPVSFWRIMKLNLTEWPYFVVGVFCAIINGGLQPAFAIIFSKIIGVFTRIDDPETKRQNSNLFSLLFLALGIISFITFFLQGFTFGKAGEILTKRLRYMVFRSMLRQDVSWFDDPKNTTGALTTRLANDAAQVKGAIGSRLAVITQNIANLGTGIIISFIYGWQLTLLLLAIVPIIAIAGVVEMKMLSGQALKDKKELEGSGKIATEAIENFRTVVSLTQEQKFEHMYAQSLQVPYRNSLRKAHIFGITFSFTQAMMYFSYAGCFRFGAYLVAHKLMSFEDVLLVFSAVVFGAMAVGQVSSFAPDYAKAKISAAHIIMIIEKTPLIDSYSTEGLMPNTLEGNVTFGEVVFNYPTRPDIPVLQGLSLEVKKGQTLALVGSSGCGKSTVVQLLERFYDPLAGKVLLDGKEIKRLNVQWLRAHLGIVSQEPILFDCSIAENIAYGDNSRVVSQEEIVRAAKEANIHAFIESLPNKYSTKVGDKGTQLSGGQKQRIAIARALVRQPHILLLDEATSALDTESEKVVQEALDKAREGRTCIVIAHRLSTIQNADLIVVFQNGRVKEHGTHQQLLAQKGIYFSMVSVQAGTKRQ

Compound: O=C(Nc1ccccc1)c1ccccc1OCc1nc2cc3cccnc3cc2nc1COc1ccccc1C(=O)Nc1ccccc1
- inhibition (INH) [1]: Not Active
- inhibition (INH) [2]: Active
- inhibition (INH) [3]: Not Active
- inhibition (INH) [4]: Dose-Dependent Effect
- Activity (A498): Active
- Activity (U-87 MG [5]): Active
- Activity (SK-HEP1): Active
- Activity (MeWo [6]): Active
- Activity (U-87 MG [7]): Active
- Activity (MeWo [8]): Non-Toxic
- Activity (U-87 MG [9]): Non-Toxic
- Activity (A704): Active
- Activity (U-87 MG [10]): Active
- Activity (SK-N-SH): Active
- Activity (HT-29 [11]): inactive
- Activity (HuP-T3): inactive
- Activity (HCT-116): inactive
- Activity (HT-29 [12]): inactive
- fold change (FC) [13]: 2
